Source: PubChem
Lipid droplet – modulators of hepatic lipid droplet formation | AML12 mouse hepatocytes, oleate lipid droplets, BODIPY imaging | inhibition, % at 6.5 µM | actives 0.4% (n = 240,000) | AID 1656;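 active = lipid droplet intensity inhibited by at least 50%, with more than 500 cells counted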
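Material: mouse AML12 hepatocyte cell line, fixed after treatment; Timing: compound with oleate, overnight; Technique: high-content imaging of BODIPY-stained droplets and DAPI nuclei; Probe or stimulus: oleate, 100 µM final; Dosing: compound at 6.5 µM only.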
Tb MetRS inh – blocks T. brucei methionyl-tRNA synthetase activity; purified T. brucei MetRS, ATP depletion, Kinase-Glo luminescence; inhibition, % at 11.9 µM; actives 0.4% (n = 360,000);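 active = inhibition above a per-plate cutoff of the control wells' mean inhibition plus 3 SD, cut at about 5.5% in these data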;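 note: 0% = DMSO wells median and 100% = median of wells with control inhibitor compound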
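technique = Kinase-Glo luminescence, ATP depletion format | system = purified MetRS (methionyl-tRNA synthetase) enzyme from Trypanosoma brucei | timing = 15 min preincubation, 2 h reaction, all 25 °C | evaluation = percent inhibition versus plate control medians | dosing = single dose, 11.9 µM final nominal, 0.9% final DMSO | also added = substrates ATP, L-methionine and bulk Escherichia coli tRNA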
NS3 helicase inh – blocks Hepatitis C virus NS3 helicase unwinding; NS3 helicase DNA unwinding, Cy5 molecular beacon fluorescence; inhibition, % at 10.9 µM; actives 0.56% (n = 290,000);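 active = inhibition above the mean of all tested compounds plus 3 SD, set per campaign, cut at about 35% in these data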;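 note: 0% = DMSO wells and 100% = thioflavine S control wells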
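test system = hepatitis C virus NS3 helicase domain fragment enzyme | reagent = annealed dual-labelled DNA beacon duplex, ATP-started | times = 1 h at 25 °C | detection = Cy5 fluorescence, 0 and 60 min reads | read-out basis = percent inhibition from t60/t0 fluorescence ratio | control set = DMSO and thioflavine S | replication = one well per compound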
core dimer inh – blocks dimerization of HCV core protein; TR-FRET GST/Flag-core106 dimerization, 1536-well; inhibition, % at 5 µM; actives 0.33% (n = 300,000); AID 1899;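 active = inhibition above the mean of all tested compounds plus 3 SD, set per screening campaign, cut at about 45% in these data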
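assay system = GST-tagged and Flag-tagged HCV core protein residues 1-106 | controls = unlabelled core106 and no-GST-core106 wells | incubation = compound-protein-antibody incubation 4 h at 22.5 °C | probe or stimulus = Eu donor and XL665 acceptor anti-tag antibodies | read-out = % inhibition based on acceptor/donor emission ratio | signal = TR-FRET 671 and 617 nm emission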
* = called active by the depositor; . = not tested or not shown. Hits are enriched below; roughly 1.3% of the tested compounds scored in any of these assays.

SMILES	Lipid droplet	Tb MetRS inh	NS3 helicase inh	core dimer inh
O=C1NC(=S)N/C1=C/c1cccn1-c1ccc([N+](=O)[O-])cc1	4	0	27	59*
O=C(NCc1ccc(Cl)nc1)c1csc([C@@H]2C[C@H](O)[C@@H](CO)O2)n1	.	0	.	.
C=CCn1c(SCC(=O)c2ccc(CNC(C)=O)o2)nc2ccccc2c1=O	5	-1	-1	49*
CCOC(=O)c1nn(-c2ccccc2C)c2nc(-c3ccc(Cl)cc3)c(C#N)c(=O)n12	-3	-1	2	56*
COc1ccc(S(=O)(=O)NC(=O)C2(C)CCN2C(=O)C2(c3ccc(Cl)cc3)CCC2)cc1 (stereo not drawn)	.	0	.	.
COc1cc(N2Cc3ccccc3C2)ccc1C=O	0	-1	2	46*
COc1cc2c(cc1OC)C1(Nc3c-2c(Cc2ccccc2)nn3-c2ccccc2)C(=O)Nc2ccccc21 (stereo not drawn)	8	-1	1	58*
CC1=NOC(=O)/C1=C\c1ccc(-c2ccc(Cl)cc2Cl)o1	.	1	37*	.
Cc1c(Cl)cccc1NC(=O)CNC(=O)c1cn(-c2ccccc2)nc1-c1cccnc1	.	31*	.	.
CC(NC(=O)COC(=O)c1cc(=O)c2ccccc2o1)c1ccccc1 (stereo not drawn)	.	0	.	.
COC(=O)c1ccc(COc2ccc(F)cc2)o1	61*	0	0	-9
CCCCn1c(N)c(N(C)C(=O)c2ccc(-n3cccn3)cc2)c(=O)[nH]c1=O	.	0	.	.
CCOC(=O)N1CCN(c2cc(NCCC(=O)O)c3c4c(onc24)-c2ccccc2C3=O)CC1	0	-1	36*	-60
O=C(NNS(=O)(=O)c1ccc(C(=O)NC2CCCC2)cc1)c1ccncc1	-35	0	1	-4
O=C(COC(=O)COc1ccccc1)NCc1ccco1	.	0	.	1
CCOc1ccc(NC(=O)C2CC(=O)N3CCCN=C3S2)cc1 (stereo not drawn)	6	0	6	50*
O=C(NCc1ccc2c(c1)OCO2)c1cc2ncc(Br)cn2n1	-2	-1	3	67*
Cc1cc(C(=O)CSc2nnnn2-c2ccc(O)cc2)c(C)n1Cc1ccc2c(c1)OCO2	0	-1	3	19
CCOc1cc(/C=C2\C(=N)N3N=C(C)SC3=NC2=O)ccc1OCCOc1cccc(OC)c1	6	0	4	18
COC(=O)C1(C(=O)OC)c2ncccc2N(S(=O)(=O)c2ccc(C)cc2)C1CC(=O)c1ccccc1 (stereo not drawn)	.	0	.	.
N=C1C(c2nc(-c3ccc(Br)cc3)cs2)=C(O)CN1NC(=O)c1ccc([N+](=O)[O-])cc1	.	0	9	53*
Cc1ccc(S(=O)(=O)Nc2cc3c(C(=O)Nc4ccccc4)c(C)oc3c3ccccc23)cc1	14	0	7	50*
COc1ccc(-n2c(C)cc(-c3csc(NC(=O)c4ccc(S(=O)(=O)N(C)C)cc4)n3)c2C)cc1	-13	0	17	53*
c1ccc(-c2nn3c(-c4ccccc4)nnc3o2)cc1	.	0	.	.
Clc1ccc(-n2c(SCc3nc4ccccc4[nH]3)nnc2-c2ccncc2)cc1	.	6.7*	-3	-5
SMILES	Lipid droplet	Tb MetRS inh	NS3 helicase inh	core dimer inh
CC(C)(CNC(=O)c1cccc(S(=O)(=O)Nc2ccc(Br)cc2)c1)N1CCOCC1	.	-1	.	-4
CCN(CC(=O)Nc1ccc(OC)cc1)C(=O)Cc1cccs1	.	0	.	52*
CC(/C=C1\SC(=S)N(CC(=O)N2CCN(c3ccccc3)CC2)C1=O)=C\c1ccccc1	-96	0	10	50*
CC1Cc2ccccc2N1Cc1nc2scc(-c3cccs3)c2c(=O)[nH]1 (stereo not drawn)	.	0	28	55*
CCCCc1nnc(NC(=O)C(C)Sc2nc(N)cc(=O)[nH]2)s1 (stereo not drawn)	30	1	4	-2
N#Cc1cc([N+](=O)[O-])ccc1Oc1cccc(/C=N/NC(=O)c2cccc(Cl)c2)c1	-3	0	-9	50*
C=CCN(CC=C)S(=O)(=O)c1ccc(NC(=S)NC(=O)/C=C/c2cccc3ccccc23)cc1	4	-1	5	56*
O=C(O)C1Nc2c(Cl)cc(Cl)c(Cl)c2C2C=CCC12 (stereo not drawn)	.	-1	57*	43
CCN(CC)S(=O)(=O)c1ccc(N2CCOCC2)c(NC(=O)c2c3c(nc4ccccc24)CCC3)c1	-8	0	4	77*
COc1ccc(N2CCN(C(=O)c3ccc4c(c3)NC(=O)C(CSCc3c(F)cccc3Cl)N4)CC2)cc1 (stereo not drawn)	28	.	8	67*
COc1cccc(NC(=O)c2cccs2)c1	-16	-1	5	-4
Cc1c(C)n(CC(O)CN2C(=O)c3ccccc3S2(=O)=O)c2ccccc12 (stereo not drawn)	2	0	-2	0
